The source of these data is ChEMBL document CHEMBL2040806, “Synthesis and biological evaluation of analogs of the marine alkaloids granulatimide and isogranulatimide” (Eur J Med Chem, 2012).

Usually IC50 stands for the midpoint of a concentration-inhibition curve.

Active and inactive are the calls of the source. The calls are words filed in the database; no cut-off is given here.

In assay [1] the target is Dual specificity tyrosine-phosphorylation-regulated kinase 1A (Rattus norvegicus, UniProt Q63470). Nature of the assay: Inhibition of GST-fused rat recombinant DYRK1A expressed in Escherichia coli using Woodtide as substrate and [gamma-33P] after 30 mins by scintillation counting.
Assay [2] deals with Glycogen synthase kinase-3 (Sus scrofa, UniProt B2LUN4+I6LNT8). Nature of the assay: Inhibition of porcine brain GSK3alpha/beta using GS1 as substrate.
Assay [3] in a line: Cytotoxicity against human Hs683 cells after 72 hrs by MTT assay. Type of assay: functional, cell-based. The settings on record: Hs 683, 72 h. (Formazan colour is commonly taken as a measure of viable cells.)
Assay [4] in a line: Cytotoxicity against p53-mutant human U373 cells after 72 hrs by MTT assay. It is filed as functional, cell-based, U-373MG ATCC. The settings on record: U373 MG.
The test system of another assay is MCF7. Nature of the assay: Cytotoxicity against human MCF7 cells after 72 hrs by MTT assay. Type of assay: functional, cell-based. The settings on record: MCF7, 72 h.
A further assay has as its system PC-3. Put plainly: Cytotoxicity against human PC3 cells after 72 hrs by MTT assay. Type of assay: functional, cell-based. The settings on record: PC-3, 72 h.
Another assay has as its system LoVo. Nature of the assay: Cytotoxicity against human LoVo cells after 72 hrs by MTT assay. Type of assay: functional, cell-based.
A further assay concerns B16-F10. Put plainly: Cytotoxicity against mouse B16F10 cells after 72 hrs by MTT assay. Type of assay: functional, cell-based. The settings on record: B16-F10, 72 h.
Assay [5] is described as follows: Cytotoxicity against human OE21 cells after 72 hrs by MTT assay. Type of assay: functional, cell-based. The settings on record: OE21, 72 h.
The target in assay [6] is Cyclin-dependent kinase 5/CDK5 activator 1 (Homo sapiens, UniProt Q00535). Put plainly: Inhibition of human recombinant CDK5/p25. Type of assay: protein-complex assay. Put shortly: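 Human recombinant CDK5/p25 assayed in triplicate in buffer C with 1 mg/ml histone H1 at 30 °C, 15 µM ATP final. Activity as % of uninhibited control after blank subtraction; IC50 from dose-response curves.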

The test system of assay [7] is A549. Nature of the assay: Cytotoxicity against human A549 cells after 72 hrs by MTT assay. It is filed as functional, cell-based. The settings on record: A549, 72 h.
For assay [8], the target named is Dual specificity protein kinase CLK1 (Mus musculus, UniProt P22518). Nature of the assay: Inhibition of GST-fused mouse recombinant CLK1 expressed in Escherichia coli using RS peptide as substrate. Put shortly: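 Blanks subtracted, activity as % of uninhibited maximum, DMSO dilution controls, IC50 from dose-response curves.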
Assay [9] in a line: Inhibition of porcine brain CK1delta/epsilon using CKS peptide as substrate. Also on record: species or system Sus scrofa.
In assay [10] the test system is A549. Put plainly: Cytostatic activity against human A549 cells after 72 hrs by quantitative videomicroscopic analysis. It is filed as functional, cell-based.
Assay [11] has as its system HCT-116. Nature of the assay: Cell cycle arrest in p53 double-mutant human HCT116 cells assessed as mitotic index at 300 nM after 24 hrs by flow cytometric analysis. Type of assay: functional. Put shortly: (§1)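 HCT116 p53-/- cells pretreated with etoposide for 1 h, then released into drug-free medium with or without inhibitor for 23 h; nocodazole added to trap cells exiting G2/M. Mitotic cells scored by phospho-histone H3 labeling and DNA content (propidium iodide) by flow cytometry.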

Assay [12] relates to HCT-116. Nature of the assay: Cell cycle arrest in p53 double-mutant human HCT116 cells assessed as mitotic index after 24 hrs by flow cytometric analysis. It is filed as functional. Also on record: concentration or dose not given beside the values. Put shortly:
as §1

Dual specificity protein kinase CLK1, sequence (P22518 whole entry, the tested form may be a part): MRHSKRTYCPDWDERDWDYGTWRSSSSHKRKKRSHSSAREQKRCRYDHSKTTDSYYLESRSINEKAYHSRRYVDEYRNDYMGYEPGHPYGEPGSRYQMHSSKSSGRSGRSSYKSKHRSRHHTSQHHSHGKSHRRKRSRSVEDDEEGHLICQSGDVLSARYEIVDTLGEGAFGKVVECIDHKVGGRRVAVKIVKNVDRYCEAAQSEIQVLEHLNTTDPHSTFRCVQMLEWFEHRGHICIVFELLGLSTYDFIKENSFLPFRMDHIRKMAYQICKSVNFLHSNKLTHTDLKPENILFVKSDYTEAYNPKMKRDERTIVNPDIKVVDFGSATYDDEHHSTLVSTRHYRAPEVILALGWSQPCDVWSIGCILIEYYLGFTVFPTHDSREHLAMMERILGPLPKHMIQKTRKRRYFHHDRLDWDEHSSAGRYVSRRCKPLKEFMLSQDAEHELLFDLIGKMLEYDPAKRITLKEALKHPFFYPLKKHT
Cyclin-dependent kinase 5/CDK5 activator 1, sequence (Q00535 whole entry): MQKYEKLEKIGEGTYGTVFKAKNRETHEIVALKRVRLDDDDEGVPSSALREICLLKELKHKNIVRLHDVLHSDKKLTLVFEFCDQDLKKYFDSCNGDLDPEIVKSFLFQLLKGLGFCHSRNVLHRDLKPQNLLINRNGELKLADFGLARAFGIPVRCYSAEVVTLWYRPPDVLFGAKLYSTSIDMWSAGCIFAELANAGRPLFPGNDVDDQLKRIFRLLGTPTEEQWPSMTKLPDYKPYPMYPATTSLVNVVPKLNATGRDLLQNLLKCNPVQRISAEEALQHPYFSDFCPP
Cyclin-dependent kinase 5/CDK5 activator 1, sequence (Q15078 whole entry, further chain): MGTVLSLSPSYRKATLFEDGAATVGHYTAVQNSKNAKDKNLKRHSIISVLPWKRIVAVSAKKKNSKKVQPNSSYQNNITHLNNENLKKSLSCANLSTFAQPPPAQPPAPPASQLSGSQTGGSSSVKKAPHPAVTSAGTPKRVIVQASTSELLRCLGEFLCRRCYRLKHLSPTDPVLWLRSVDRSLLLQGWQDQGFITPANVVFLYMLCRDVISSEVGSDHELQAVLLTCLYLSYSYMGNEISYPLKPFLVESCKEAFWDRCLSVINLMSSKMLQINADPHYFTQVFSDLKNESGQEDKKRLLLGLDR

For the compound `O=C1NC(=O)c2c1c1c3cc(O)ccc3[nH]c1c1cccn21`, the half-maximal inhibitory concentration (IC50) in assay [1] was 0.2 µM; in assay [2], 0.42 µM; in assay [3], more than 100 µM; in assay [4] it was more than 100 µM; in the assay on MCF7, more than 100 µM; in the assay on PC-3, more than 100 µM. The IC50 in the assay with LoVo was 99 µM; in the assay on B16-F10, 93 µM; in [5], more than 100 µM; in assay [6], 2.6 µM; in the assay with A549 [7] it was more than 100 µM; in assay [8], 0.26 µM. Moreover, it took 1.1 µM to reach half-maximal inhibition in assay [9] (IC50).
On to `Cc1ccc2[nH]c3c(c4c(n5cccc35)C(=O)NC4=O)c2c1`, for which the IC50 was determined as 8.3 µM in assay [1]; 1.7 µM in assay [2]; 45 µM in [3]; 22 µM in assay [4]; 42 µM in the assay on MCF7; 75 µM with PC-3. Moreover, the half-maximal inhibitory concentration (IC50) in the assay on LoVo was 52 µM; with B16-F10, 15 µM; in [5] it was more than 100 µM; in assay [6] it was 7.5 µM; in the assay with A549 [7], 14 µM; in assay [8] it was 1.5 µM. Further, the IC50 in [9] is more than 10 µM.
On to `O=C1NC(=O)c2c1c1[nH]ncc1c1[nH]c3ccccc3c21`, for which the IC50 in assay [1] was 1.7 µM; in [2], 0.9 µM; in [3], 93 µM; in assay [4], more than 100 µM; in the assay with PC-3, more than 100 µM; in the assay with LoVo, 44 µM. For the same compound, the concentration for half-maximal inhibition (IC50) in the assay on B16-F10 was 75 µM; in assay [6], 0.91 µM; in the assay with A549 [7] it was more than 100 µM; in [8] it was 0.42 µM; in assay [9], 2.6 µM.
In the case of `O=C1CC(c2c(-c3ccc[nH]3)[nH]c3ccccc23)C(=O)N1` (stereo not given), the half-inhibitory concentration (IC50) in assay [3] was determined as 25 µM; in [4] it was 4 µM; in the assay with MCF7, 35 µM; in the assay on PC-3, 9 µM; with LoVo, 8 µM; in the assay on B16-F10, 2 µM. Further, the IC50 in [5] came out at 67 µM; in the assay on A549 [7], 8 µM. The outcome in the assay on A549 [10] was Active.
Regarding `NC(=O)Nc1cc(-c2cccc(F)c2)sc1C(=O)N[C@H]1CCCNC1` [AZD-7762], in the assay with HCT-116 [11], the Activity turned out to be 75%.
As for `O=C1NC(=O)c2c1c1c3ccccc3[nH]c1c1cccn21`, the IC50 came out at 1.3 µM in assay [1]; 0.57 µM in assay [2]; 52 µM in assay [3]; 33 µM in [4]; 49 µM with MCF7; 50 µM in the assay on PC-3. Also, the 50% inhibitory concentration (IC50) worked out at 11 µM with LoVo; 19 µM in the assay with B16-F10; 75 µM in assay [5]; 2.1 µM in assay [6]; 18 µM in the assay on A549 [7]; 0.52 µM in assay [8]. In addition, the midpoint of inhibition in assay [9], the IC50, lay at 10 µM. For the same compound, the outcome in the assay on A549 [10] was Active. In the assay on HCT-116 [12], the Activity turned out to be 9.6%.
Regarding `Cc1ccc2[nH]c3c4cn[nH]c4c4c(c3c2c1)C(=O)NC4=O`, the IC50 is 1.4 µM in assay [1]; 0.17 µM in assay [2]; more than 100 µM in assay [3]; more than 100 µM in [4]; more than 100 µM with PC-3; 5 µM in the assay on LoVo. Further, the IC50 in the assay with B16-F10 is 2 µM; in assay [6] it was 0.31 µM; with A549 [7], more than 100 µM; in [8], 0.13 µM; in assay [9] it was 0.23 µM. Moreover, the Activity with HCT-116 [12] is recorded as 0%.
As for `COc1ccc2[nH]c(-c3ccc[nH]3)cc2c1`, the IC50 turned out to be 50 µM in assay [3]; 43 µM in assay [4]; 84 µM with MCF7; 26 µM in the assay with PC-3; 26 µM in the assay with LoVo; 61 µM with B16-F10. Moreover, the half-maximal inhibitory concentration (IC50) in [5] came to 33 µM; in the assay with A549 [7], 55 µM. For the same compound, the Activity in the assay with HCT-116 [12] is reported as 8.3%.
As for `O=C1NC(=O)c2c1c1c3ccccc3[nH]c1n1nccc21`, the IC50 in assay [1] is 2.1 µM; in assay [2] it was 0.49 µM; in assay [3] it was 3 µM; in assay [4] it was 0.2 µM; in the assay on MCF7, 25 µM; with PC-3 it was 22 µM. For the same compound, the half-inhibitory concentration (IC50) in the assay with LoVo was 0.4 µM; in the assay with B16-F10, 25 µM; in [5] it was 2 µM; in [6], 4 µM; in the assay on A549 [7] it was 8 µM; in assay [8] it was 0.3 µM. This compound displayed an IC50 in assay [9] of 3.2 µM. Moreover, the Activity in the assay with HCT-116 [12] came out at 23.9%.
Take `Cc1ccc2[nH]c3c(c4c(c5ccnn53)C(=O)NC4=O)c2c1`: the IC50 was more than 10 µM in assay [1]; 0.045 µM in assay [2]; 64 µM in assay [3]; 57 µM in assay [4]; 9 µM in the assay with MCF7; 75 µM in the assay on PC-3. The IC50 is 4 µM with LoVo; 37 µM in the assay on B16-F10; 5 µM in assay [5]; more than 10 µM in [6]; 8 µM with A549 [7]; 3.5 µM in assay [8]. This compound displayed an IC50 in assay [9] of 7.1 µM. Besides, in the assay with HCT-116 [12], the Activity is reported as 13.9%.
Consider `Cc1ccc2[nH]c(-n3cccn3)c(C3=C(Br)C(=O)NC3=O)c2c1`, for which the half-maximal inhibitory concentration (IC50) in assay [3] was 29 µM; in assay [4] it was 27 µM; in the assay on MCF7 it was 15 µM; in the assay on PC-3, 26 µM; in the assay with LoVo it was 27 µM; in the assay with B16-F10, 8 µM. The IC50 in assay [5] amounted to 28 µM; with A549 [7] it was 29 µM. Also, in the assay with HCT-116 [12], the Activity amounted to 5.5%.
On to `COc1ccc2[nH]c(-c3ccc[nH]3)c(C3CC(=O)N(C)C3=O)c2c1` (stereo not given), for which the concentration for half-maximal inhibition (IC50) in assay [3] was 28 µM; in [4] it was 10 µM; in the assay on MCF7, 7 µM; with PC-3 it was 37 µM; in the assay on LoVo, 25 µM; in the assay with B16-F10, 6 µM. Besides, the results for the IC50 (in assay [5]; in the assay with A549 [7]) were 42 µM and 7 µM, respectively. For the same compound, the result in the assay with A549 [10] was Active.
For `COc1ccc2[nH]c3c(c4c(n5cccc35)C(=O)NC4=O)c2c1`, the concentration for half-maximal inhibition (IC50) in [1] is more than 10 µM; in [2], 1.7 µM; in [3], 58 µM; in assay [4], 26 µM; in the assay on MCF7 it was 35 µM; in the assay with PC-3, 66 µM. The IC50 was 39 µM in the assay with LoVo; 22 µM in the assay on B16-F10; 37 µM in assay [5]; more than 10 µM in [6]; 26 µM in the assay with A549 [7]; 10 µM in assay [8]. This compound yielded an IC50 in assay [9] of more than 10 µM.
With `COc1ccc2[nH]c3c(c4c(c5ccnn53)C(=O)NC4=O)c2c1`, the IC50 in [1] was more than 10 µM; in [2] it was 0.7 µM; in assay [3], 22 µM; in assay [4], more than 100 µM; with PC-3, more than 100 µM; in the assay on LoVo, 34 µM. Also, the IC50 in [5] was 35 µM; in [6], more than 10 µM; with A549 [7], 8 µM; in [8] it was more than 10 µM; in [9] it was more than 10 µM.
With `O=C1NC(=O)c2c1c1c3cc(O)ccc3[nH]c1n1nccc21`, the IC50 was 0.18 µM in assay [1]; 0.041 µM in assay [2]; 23 µM in assay [3]; 8 µM in [4]; 36 µM in the assay with PC-3; 7 µM with LoVo. The half-maximal inhibitory concentration (IC50) was 7 µM with B16-F10; 0.51 µM in assay [6]; 15 µM in the assay with A549 [7]; 0.09 µM in assay [8]; 0.16 µM in assay [9]. The Activity in the assay on HCT-116 [12] was 3.9%.
